pEC50, pIC50: −log10 of the molar value. ≈ marks a conversion by molar mass, not a printed value. Calls of active or inactive are those of the source. The calls are words filed in the database; no cut-off is given here.
Molecular target: Voltage-gated inwardly rectifying potassium channel KCNH2 (Homo sapiens, UniProt Q12809)
Assay: Inhibition of human ERG
Conditions: not given

Sequence of Voltage-gated inwardly rectifying potassium channel KCNH2 (Q12809 whole entry): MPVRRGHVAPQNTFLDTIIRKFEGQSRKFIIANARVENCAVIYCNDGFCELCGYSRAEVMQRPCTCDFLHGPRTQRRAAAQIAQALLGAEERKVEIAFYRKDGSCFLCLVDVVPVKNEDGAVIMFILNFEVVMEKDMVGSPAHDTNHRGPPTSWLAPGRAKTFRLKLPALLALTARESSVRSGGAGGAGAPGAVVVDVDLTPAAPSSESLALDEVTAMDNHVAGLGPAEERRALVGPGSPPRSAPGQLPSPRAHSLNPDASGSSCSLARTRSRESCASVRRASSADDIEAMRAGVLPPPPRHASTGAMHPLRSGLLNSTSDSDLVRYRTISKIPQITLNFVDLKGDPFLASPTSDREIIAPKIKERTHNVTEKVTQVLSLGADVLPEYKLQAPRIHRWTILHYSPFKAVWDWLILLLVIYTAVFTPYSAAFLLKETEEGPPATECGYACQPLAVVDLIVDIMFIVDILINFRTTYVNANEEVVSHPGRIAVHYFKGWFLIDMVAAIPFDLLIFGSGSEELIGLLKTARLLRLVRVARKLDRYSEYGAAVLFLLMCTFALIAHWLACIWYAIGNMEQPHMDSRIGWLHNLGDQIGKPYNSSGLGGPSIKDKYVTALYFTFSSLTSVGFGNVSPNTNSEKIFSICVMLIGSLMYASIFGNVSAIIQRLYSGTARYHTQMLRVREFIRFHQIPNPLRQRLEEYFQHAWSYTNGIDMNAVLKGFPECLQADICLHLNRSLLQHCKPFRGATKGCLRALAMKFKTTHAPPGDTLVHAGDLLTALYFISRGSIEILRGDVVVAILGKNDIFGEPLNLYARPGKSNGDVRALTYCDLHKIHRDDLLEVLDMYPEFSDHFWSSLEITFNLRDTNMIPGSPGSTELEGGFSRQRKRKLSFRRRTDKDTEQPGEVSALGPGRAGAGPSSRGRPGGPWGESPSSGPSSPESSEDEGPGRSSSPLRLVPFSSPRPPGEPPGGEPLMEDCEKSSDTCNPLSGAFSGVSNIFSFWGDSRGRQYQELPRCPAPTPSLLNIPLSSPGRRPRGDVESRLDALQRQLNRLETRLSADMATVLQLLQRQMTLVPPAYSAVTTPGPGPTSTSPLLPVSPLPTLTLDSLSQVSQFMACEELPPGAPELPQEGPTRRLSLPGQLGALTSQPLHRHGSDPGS

Compound | pIC50
COc1cc(Nc2nc(C)cc(N(C)C)n2)ccc1F | 5.30
COc1cc(OC)cc(C(=O)N[C@H]2CC[C@H](Nc3nc(C)cc(N(C)C)n3)CC2)c1 | 5.40

Molecular target: Sterol 14-alpha demethylase (Trypanosoma cruzi (strain CL Brener), UniProt Q7Z1V1)
Sequence (Q7Z1V1 whole entry): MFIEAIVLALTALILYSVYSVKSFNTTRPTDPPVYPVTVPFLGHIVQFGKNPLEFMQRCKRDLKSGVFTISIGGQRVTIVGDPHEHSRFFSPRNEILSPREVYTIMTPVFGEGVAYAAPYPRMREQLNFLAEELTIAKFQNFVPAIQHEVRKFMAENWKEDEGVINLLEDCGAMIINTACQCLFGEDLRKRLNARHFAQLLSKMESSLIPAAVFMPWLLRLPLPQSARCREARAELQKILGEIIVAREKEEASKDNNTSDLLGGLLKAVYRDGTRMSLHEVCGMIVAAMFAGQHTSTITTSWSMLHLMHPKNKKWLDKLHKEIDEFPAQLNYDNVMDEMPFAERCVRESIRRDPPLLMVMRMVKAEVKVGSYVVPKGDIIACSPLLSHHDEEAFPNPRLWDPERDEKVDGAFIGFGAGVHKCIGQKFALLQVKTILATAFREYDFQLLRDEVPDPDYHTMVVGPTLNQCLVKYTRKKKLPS
Assay: (§1) Inhibition of Trypanosoma cruzi CYP51
Conditions: not given

pIC50 | Compound
< 5.00 | COc1cc(OC)cc(C(=O)Nc2ccc(Nc3nc(C)cc(N(C)C)n3)cc2)c1

Molecular target: Sterol 14-alpha demethylase (Trypanosoma cruzi (strain CL Brener)) (UniProt Q7Z1V1)
Sequence (Q7Z1V1 whole entry, looked up): as the sequence (Q7Z1V1 whole entry) above
Assay: as §1
Conditions: not given

inhibition | Compound
inactive | COc1cc(Nc2nc(C)cc(N(C)C)n2)ccc1F
inactive | COc1cc(OC)cc(C(=O)N[C@H]2CC[C@H](Nc3nc(C)cc(N(C)C)n3)CC2)c1
inactive | Cc1cc(N(C)C)nc(NCc2ccccc2)n1

Test system: not listed separately
Assay: Kinetic solubility of the compound in water up to 250 uM by laser nephelometry
Assay type: physicochemical
Conditions: read-out: Kinetic_solubility
In short: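 Measured in water after dilution from a DMSO solution of compound.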

solubility kinetic [µM] | Compound
> 250 | COc1cc(Nc2nc(C)cc(N(C)C)n2)ccc1F
> 250 | COc1cccc(Nc2cc(C)nc(NCc3ccccc3)n2)c1
20 (≈ 8.15 µg/mL) | COc1cc(OC)cc(C(=O)Nc2ccc(Nc3nc(C)cc(N(C)C)n3)cc2)c1
> 250 | COc1cc(Nc2nc(C(=O)N3CCCC3)cc(N(C)C)n2)ccc1F
219 (≈ 74.8 µg/mL) | COc1cc(Nc2nc(C)cc(N3CCCC(C#N)C3)n2)ccc1F (centres undefined)
> 250 | Cc1cc(N(C)C)nc(Nc2ccc3c(c2)OCO3)n1
> 250 | COc1cc(Nc2nc(C)cc(N3CCC(F)(F)C3)n2)ccc1F
> 250 | Cc1cc(Nc2ccc(F)cc2)nc(NCc2ccccc2)n1
> 250 | Cc1cc(N(C)C)nc(NCC2CCOCC2)n1
> 250 | COc1cc(OC)cc(C(=O)N[C@H]2CC[C@H](Nc3nc(C)cc(N(C)C)n3)CC2)c1
110 (≈ 36.3 µg/mL) | COc1cc(Nc2nc(N(C)C)cc(C(F)(F)F)n2)ccc1F
> 250 | Cc1cc(N(C)C)nc(N[C@H]2CC[C@H](NC(=O)c3ccccc3)CC2)n1
> 250 | Cc1cc(N(C)C)nc(N[C@H](C)c2ccccc2)n1
> 250 | COc1cc(Nc2nc(CO)cc(N(C)C)n2)ccc1F
> 250 | COc1cc(Nc2nc(C)cc(NCc3ccccc3)n2)ccc1F
160 (≈ 50.6 µg/mL) | COc1cc(Nc2nc(C)cc(N3CCCCC3)n2)ccc1F
> 250 | COc1cccc(Nc2nc(C)cc(N(C)C)n2)c1
> 250 | COc1ccc(Nc2nc(C)cc(N(C)C)n2)cc1
180 (≈ 60.9 µg/mL) | COc1cc(Nc2cc(C)nc(NCc3ccccc3)n2)ccc1F
160 (≈ 42 µg/mL) | COc1cc(Nc2nccc(N(C)C)n2)ccc1F
170 (≈ 51.7 µg/mL) | COc1cc(Nc2nc(C(C)C)cc(N(C)C)n2)ccc1F
> 250 | CCOC1CCCN(c2cc(C)nc(Nc3ccc(F)c(OC)c3)n2)C1 (centres undefined)
> 250 | Cc1cc(N(C)C)nc(NCc2ccc(Cl)cc2)n1
220 (≈ 66.5 µg/mL) | COc1cc(Nc2nc(C)cc(N3CCCC3)n2)ccc1F
> 250 | Cc1cc(N(C)C)nc(NCc2ccccc2)n1
> 250 | COc1cc(Nc2nc(C)cc(N3CCOCC3)n2)ccc1F

Test system: not listed separately
Assay: Selectivity ratio of pEC50 for African green monkey Vero cells to pEC50 for Trypanosoma cruzi amastigote forms infected in African green monkey Vero cells
Assay type: toxicity
Conditions: not given
In short: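 Ratio of Vero pEC50 to T. cruzi intracellular amastigote pEC50, with both values from the Vero-cell amastigote culture format.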

Compound | selectivity ratio
COc1cc(Nc2nc(C)cc(N(C)C)n2)ccc1F | 80
COc1cccc(Nc2cc(C)nc(NCc3ccccc3)n2)c1 | 40
COc1cc(OC)cc(C(=O)Nc2ccc(Nc3nc(C)cc(N(C)C)n3)cc2)c1 | 40
COc1cc(Nc2nc(C(=O)N3CCCC3)cc(N(C)C)n2)ccc1F | > 1.6
COc1ccccc1NC(=O)c1ccc(Nc2nc(C)cc(N(C)C)n2)cc1 | 1.3
COc1cc(Nc2nc(C)cc(N3CCCC(C#N)C3)n2)ccc1F (centres undefined) | 5
Cc1cc(N(C)C)nc(Nc2ccc3c(c2)OCO3)n1 | > 40
COc1cc(Nc2nc(C)cc(N3CCC(F)(F)C3)n2)ccc1F | 4
Cc1cc(Nc2ccc(F)cc2)nc(NCc2ccccc2)n1 | 20
Cc1cc(N(C)C)nc(NCC2CCOCC2)n1 | > 3
COc1cc(OC)cc(C(=O)N[C@H]2CC[C@H](Nc3nc(C)cc(N(C)C)n3)CC2)c1 | 100
COc1cc(Nc2nc(N(C)C)cc(C(F)(F)F)n2)ccc1F | > 2
Cc1cc(N(C)C)nc(N[C@H]2CC[C@H](NC(=O)c3ccccc3)CC2)n1 | > 40
Cc1cc(N(C)C)nc(N[C@H](C)c2ccccc2)n1 | > 40
COc1cc(Nc2nc(CO)cc(N(C)C)n2)ccc1F | > 6
COc1cc(Nc2nc(C)cc(NCc3ccccc3)n2)ccc1F | 6.3
COc1cc(Nc2nc(C)cc(N3CCCCC3)n2)ccc1F | 16
COc1cccc(Nc2nc(C)cc(N(C)C)n2)c1 | > 63
Cc1cc(N(C)C)nc(Nc2ccc(C(=O)NCc3ccccc3)cc2)n1 | 4
COc1ccc(Nc2nc(C)cc(N(C)C)n2)cc1 | > 32
Cc1cc(N(C)C)nc(NC2CCN(C(=O)Cc3ccc(F)cc3F)CC2)n1 | > 16
COc1cc(Nc2cc(C)nc(NCc3ccccc3)n2)ccc1F | 63
COc1cc(Nc2nccc(N(C)C)n2)ccc1F | > 13
COc1cc(Nc2nc(C(C)C)cc(N(C)C)n2)ccc1F | > 25
CCOC1CCCN(c2cc(C)nc(Nc3ccc(F)c(OC)c3)n2)C1 (centres undefined) | 16
Cc1cc(N(C)C)nc(NCc2ccc(Cl)cc2)n1 | 25
Cc1cc(N(C)C)nc(Nc2ccc(C(=O)N3CCCCC3)cc2)n1 | > 25
COc1cc(Nc2nc(C)cc(N3CCCC3)n2)ccc1F | 63
Cc1cc(N(C)C)nc(NCc2ccccc2)n1 | > 16
COc1cc(Nc2nc(C)cc(N3CCOCC3)n2)ccc1F | > 6

Test system: Trypanosoma cruzi
Assay: Antitrypanosomal activity against Trypanosoma cruzi amastigote forms infected in African green monkey Vero cells
Assay type: functional, organism-based
Conditions: not given
In short: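 T. cruzi amastigotes cultured intracellularly in Vero host cells. EC50 determined from concentration-response, reported as pEC50. Mean of two determinations ± range, or of three or more ± standard deviation, depending on the series.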

pEC50 | Compound
6.40 | COc1cc(Nc2nc(C)cc(N(C)C)n2)ccc1F
6.70 | COc1cccc(Nc2cc(C)nc(NCc3ccccc3)n2)c1
6.80 | COc1cc(OC)cc(C(=O)Nc2ccc(Nc3nc(C)cc(N(C)C)n3)cc2)c1
6.10 | COc1ccccc1NC(=O)c1ccc(Nc2nc(C)cc(N(C)C)n2)cc1
5.10 | COc1cc(Nc2nc(C)cc(N3CCCC(C#N)C3)n2)ccc1F (centres undefined)
5.90 | Cc1cc(N(C)C)nc(Nc2ccc3c(c2)OCO3)n1
5.10 | COc1cc(Nc2nc(C)cc(N3CCC(F)(F)C3)n2)ccc1F
6.40 | Cc1cc(Nc2ccc(F)cc2)nc(NCc2ccccc2)n1
4.80 | Cc1cc(N(C)C)nc(NCC2CCOCC2)n1
6.40 | COc1cc(OC)cc(C(=O)N[C@H]2CC[C@H](Nc3nc(C)cc(N(C)C)n3)CC2)c1
4.60 | COc1cc(Nc2nc(N(C)C)cc(C(F)(F)F)n2)ccc1F
5.90 | Cc1cc(N(C)C)nc(N[C@H]2CC[C@H](NC(=O)c3ccccc3)CC2)n1
5.90 | Cc1cc(N(C)C)nc(N[C@H](C)c2ccccc2)n1
5.10 | COc1cc(Nc2nc(CO)cc(N(C)C)n2)ccc1F
6.10 | COc1cc(Nc2nc(C)cc(NCc3ccccc3)n2)ccc1F
6.00 | COc1cc(Nc2nc(C)cc(N3CCCCC3)n2)ccc1F
6.10 | COc1cccc(Nc2nc(C)cc(N(C)C)n2)c1
5.90 | Cc1cc(N(C)C)nc(Nc2ccc(C(=O)NCc3ccccc3)cc2)n1
5.80 | COc1ccc(Nc2nc(C)cc(N(C)C)n2)cc1
5.40 | COc1cc(Nc2nccc(N(C)C)n2)ccc1F
5.80 | CCOC1CCCN(c2cc(C)nc(Nc3ccc(F)c(OC)c3)n2)C1 (centres undefined)
6.00 | Cc1cc(N(C)C)nc(NCc2ccc(Cl)cc2)n1
5.10 | COc1cc(Nc2nc(C)cc(N3CCOCC3)n2)ccc1F

Test system: not listed separately
Assay: Intrinsic clearance in CD-1 mouse liver microsomes at 0.5 uM after 30 mins in presence of NADPH by UPLC-MS/MS analysis
Assay type: ADME, microsome
Conditions: 0.5 h

CLH [mL/min/g] | Compound
17 | COc1cc(Nc2nc(C)cc(N(C)C)n2)ccc1F
20 | COc1cccc(Nc2cc(C)nc(NCc3ccccc3)n2)c1
0.7 | COc1cc(OC)cc(C(=O)Nc2ccc(Nc3nc(C)cc(N(C)C)n3)cc2)c1
3.4 | COc1cc(Nc2nc(C(=O)N3CCCC3)cc(N(C)C)n2)ccc1F
14 | Cc1cc(N(C)C)nc(Nc2ccc3c(c2)OCO3)n1
35 | COc1cc(Nc2nc(C)cc(N3CCC(F)(F)C3)n2)ccc1F
10 | Cc1cc(Nc2ccc(F)cc2)nc(NCc2ccccc2)n1
3.8 | Cc1cc(N(C)C)nc(NCC2CCOCC2)n1
4.2 | COc1cc(OC)cc(C(=O)N[C@H]2CC[C@H](Nc3nc(C)cc(N(C)C)n3)CC2)c1
11 | Cc1cc(N(C)C)nc(N[C@H](C)c2ccccc2)n1
35 | COc1cc(Nc2nc(CO)cc(N(C)C)n2)ccc1F
8 | COc1cc(Nc2nc(C)cc(NCc3ccccc3)n2)ccc1F
17 | COc1cc(Nc2nc(C)cc(N3CCCCC3)n2)ccc1F
15 | COc1cccc(Nc2nc(C)cc(N(C)C)n2)c1
10 | COc1ccc(Nc2nc(C)cc(N(C)C)n2)cc1
10 | COc1cc(Nc2cc(C)nc(NCc3ccccc3)n2)ccc1F
29 | COc1cc(Nc2nccc(N(C)C)n2)ccc1F
50 | COc1cc(Nc2nc(C(C)C)cc(N(C)C)n2)ccc1F
35 | CCOC1CCCN(c2cc(C)nc(Nc3ccc(F)c(OC)c3)n2)C1 (centres undefined)
12 | Cc1cc(N(C)C)nc(NCc2ccc(Cl)cc2)n1
14 | COc1cc(Nc2nc(C)cc(N3CCCC3)n2)ccc1F
28 | Cc1cc(N(C)C)nc(NCc2ccccc2)n1
18 | COc1cc(Nc2nc(C)cc(N3CCOCC3)n2)ccc1F

Molecular target: Cannabinoid receptor 1 (Homo sapiens, UniProt P21554)
Sequence (P21554 whole entry): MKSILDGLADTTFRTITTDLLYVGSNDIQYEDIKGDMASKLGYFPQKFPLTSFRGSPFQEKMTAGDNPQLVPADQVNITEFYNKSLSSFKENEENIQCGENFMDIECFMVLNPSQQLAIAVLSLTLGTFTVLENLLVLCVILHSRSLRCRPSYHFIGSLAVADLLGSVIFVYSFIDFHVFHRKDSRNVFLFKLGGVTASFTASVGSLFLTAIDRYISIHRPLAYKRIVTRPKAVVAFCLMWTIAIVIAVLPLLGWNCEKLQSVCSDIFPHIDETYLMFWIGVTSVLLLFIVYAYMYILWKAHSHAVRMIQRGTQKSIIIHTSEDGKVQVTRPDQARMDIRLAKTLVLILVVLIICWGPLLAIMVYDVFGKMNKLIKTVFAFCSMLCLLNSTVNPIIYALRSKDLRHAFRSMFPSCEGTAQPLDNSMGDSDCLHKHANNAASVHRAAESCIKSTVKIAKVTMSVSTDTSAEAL
Assay: Inhibition of CB1 (unknown origin)
Conditions: not given

pIC50 | Compound
7.20 | COc1cc(OC)cc(C(=O)N[C@H]2CC[C@H](Nc3nc(C)cc(N(C)C)n3)CC2)c1

Molecular target: Aurora kinase B (Homo sapiens, UniProt Q96GD4)
Sequence (Q96GD4 whole entry): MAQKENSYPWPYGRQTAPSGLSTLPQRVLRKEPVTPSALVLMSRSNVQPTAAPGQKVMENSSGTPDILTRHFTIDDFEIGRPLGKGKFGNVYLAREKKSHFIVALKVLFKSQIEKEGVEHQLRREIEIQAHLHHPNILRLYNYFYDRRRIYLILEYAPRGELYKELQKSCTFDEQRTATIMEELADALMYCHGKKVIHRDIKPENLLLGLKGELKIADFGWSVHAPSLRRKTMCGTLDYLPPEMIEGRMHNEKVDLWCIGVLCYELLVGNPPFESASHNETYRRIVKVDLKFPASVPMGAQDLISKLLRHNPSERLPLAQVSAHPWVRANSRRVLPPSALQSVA
Assay: Inhibition of aurora B (unknown origin)
Conditions: not given

pIC50 | Compound
7.40 | COc1cc(OC)cc(C(=O)N[C@H]2CC[C@H](Nc3nc(C)cc(N(C)C)n3)CC2)c1

Test system: Vero
Assay: Cytotoxicity against African green monkey Vero cells
Assay type: cell-based
Conditions: Chlorocebus sabaeus

Compound | pEC50
COc1cccc(Nc2cc(C)nc(NCc3ccccc3)n2)c1 | 5.10
COc1cc(Nc2nc(C(=O)N3CCCC3)cc(N(C)C)n2)ccc1F | < 4.30
COc1ccccc1NC(=O)c1ccc(Nc2nc(C)cc(N(C)C)n2)cc1 | 6.20
Cc1cc(N(C)C)nc(Nc2ccc3c(c2)OCO3)n1 | < 4.30
Cc1cc(Nc2ccc(F)cc2)nc(NCc2ccccc2)n1 | 5.10
Cc1cc(N(C)C)nc(NCC2CCOCC2)n1 | < 4.30
COc1cc(Nc2nc(N(C)C)cc(C(F)(F)F)n2)ccc1F | < 4.30
Cc1cc(N(C)C)nc(N[C@H]2CC[C@H](NC(=O)c3ccccc3)CC2)n1 | < 4.30
Cc1cc(N(C)C)nc(N[C@H](C)c2ccccc2)n1 | < 4.30
COc1cc(Nc2nc(CO)cc(N(C)C)n2)ccc1F | < 4.30
COc1cc(Nc2nc(C)cc(NCc3ccccc3)n2)ccc1F | 5.30
COc1cc(Nc2nc(C)cc(N3CCCCC3)n2)ccc1F | 4.80
COc1cccc(Nc2nc(C)cc(N(C)C)n2)c1 | < 4.30
Cc1cc(N(C)C)nc(Nc2ccc(C(=O)NCc3ccccc3)cc2)n1 | 5.30
COc1ccc(Nc2nc(C)cc(N(C)C)n2)cc1 | < 4.30
Cc1cc(N(C)C)nc(NC2CCN(C(=O)Cc3ccc(F)cc3F)CC2)n1 | < 4.30
COc1cc(Nc2cc(C)nc(NCc3ccccc3)n2)ccc1F | 5.30
COc1cc(Nc2nccc(N(C)C)n2)ccc1F | < 4.30
COc1cc(Nc2nc(C(C)C)cc(N(C)C)n2)ccc1F | < 4.30
CCOC1CCCN(c2cc(C)nc(Nc3ccc(F)c(OC)c3)n2)C1 (centres undefined) | 4.60
Cc1cc(N(C)C)nc(NCc2ccc(Cl)cc2)n1 | 4.60
Cc1cc(N(C)C)nc(Nc2ccc(C(=O)N3CCCCC3)cc2)n1 | < 4.30
Cc1cc(N(C)C)nc(NCc2ccccc2)n1 | < 4.30
COc1cc(Nc2nc(C)cc(N3CCOCC3)n2)ccc1F | < 4.30

— ChEMBL document CHEMBL4229528, “2,4-Diamino-6-methylpyrimidines for the potential treatment of Chagas' disease” (Bioorg Med Chem Lett, 2018)
